We go through eight compounds from ChEMBL document CHEMBL3286175, “Cytotoxic alkylated hydroquinone, phenol, and cyclohexenone derivatives from Aspergillus violaceofuscus Gasperini” (2014).

Type in all cases: functional
Experiment [1] has as its system RAW264.7. In words: Cytotoxicity against mouse RAW264.7 cells assessed as cell viability after 24 hrs by WST-1 assay. Conditions: RAW264.7, 24 h, read-out: LD50 (the source's name). The procedure, abridged: (§1)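 Cells from ATCC grown in McCoy's 5A with 10% FBS, penicillin (100 units/mL) and streptomycin (100 μg/mL) at 37 °C, 5% CO2. Seeded at 1 × 10^4 cells per well with a range of compound concentrations for 24 h. Viability read by WST-1. LD50 values reported as mean ± SD (n = 5).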
For orientation: Tetrazolium dyes change colour on reduction, which living cells bring about.

In experiment [2] the test system is HCT-116. Put plainly: Cytotoxicity against human HCT116 cells assessed as cell viability after 24 hrs by WST-1 assay. As to conditions: HCT-116, 24 h, read-out: LD50 (the source's name). The procedure, abridged:
as §1

For experiment [3], the system named is HeLa. Put plainly: Cytotoxicity against human HeLa cells assessed as cell viability after 24 hrs by WST-1 assay. Conditions: read-out: LD50 (the source's name). In outline:
as §1

Experiment [4] deals with Jurkat. In words: Cytotoxicity against human Jurkat cells assessed as cell viability after 24 hrs by WST-1 assay. As to conditions: read-out: LD50 (the source's name). The procedure, abridged:
as §1

Experiment [5] concerns MOLT-4. In words: Cytotoxicity against human MOLT4 cells assessed as cell viability after 24 hrs by WST-1 assay. As to conditions: MOLT-4, 24 h, read-out: LD50 (the source's name). In outline: as §1
For experiment [6], the system named is MCF7. In words: Cytotoxicity against human MCF7 cells assessed as cell viability after 24 hrs by WST-1 assay. Conditions: MCF7, 24 h, read-out: LD50 (the source's name). The procedure, abridged: as §1

In the case of `Nc1ccn([C@@H]2O[C@H](CO)[C@@H](O)C2(F)F)c(=O)n1` [GEMCITABINE], the CC50 in experiment [1] amounted to 0.005 µM; in experiment [2] it was 0.005 µM; in experiment [3], 0.023 µM; in experiment [4] it was 0.012 µM; in experiment [5] it was 0.008 µM; in experiment [6], 0.004 µM.
For the compound `CCCCC/C=C/C1=C(CO)C(=O)[C@H]2O[C@H]2[C@@H]1O`, the CC50 was found to be 6.5 µM in experiment [1]; 6.4 µM in experiment [2]; 77.8 µM in experiment [3]; 20 µM in experiment [4]; 11.2 µM in experiment [5]; 75 µM in experiment [6].
For the compound `CCCCC/C=C/c1c(O)ccc(O)c1CO`, the CC50 in experiment [1] worked out at 5.6 µM; in experiment [2] it was 5.8 µM; in experiment [3], 24.6 µM; in experiment [4], 3.1 µM; in experiment [5], 3 µM; in experiment [6], 14.8 µM.
Take `CCCCCCC(O)c1c(O)ccc(O)c1CO` (stereo not drawn): the CC50 in experiment [1] is 55.4 µM; in experiment [2], 69.7 µM; in experiment [3], more than 100 µM; in experiment [4] it was more than 100 µM; in experiment [5], more than 100 µM; in experiment [6] it was more than 100 µM.
Regarding `CCCCC/C=C/C1=C(CO)[C@H](O)[C@H]2O[C@H]2[C@@H]1O`, the CC50 in experiment [1], in experiment [2], in experiment [3], in experiment [4], in experiment [5] and in experiment [6] was more than 100 µM throughout.
Consider `CCCCCCC(O)c1cccc(O)c1CO` (stereo not drawn), for which the CC50 in experiment [1] is 26.2 µM; in experiment [2], 66 µM; in experiment [3], 64.2 µM; in experiment [4] it was 8.3 µM; in experiment [5], 6.2 µM; in experiment [6], more than 100 µM.
`CCCCCCCc1c(O)ccc(O)c1CO`: the CC50 in experiment [1] is 20.1 µM; in experiment [2], 61.8 µM; in experiment [3] it was 77.6 µM; in experiment [4], 8.2 µM; in experiment [5], 5.9 µM; in experiment [6] it was 93 µM.
`CCCCC/C=C/C1=C(CO)C(=O)C[C@H](O)[C@@H]1O`: the CC50 in experiment [1], in experiment [2], in experiment [3], in experiment [4], in experiment [5] and in experiment [6] was more than 100 µM each time.
